pIC50: −log10 of the molar value. In brackets after ≈: the same amount, converted by molar mass.
Legend:
Neisseria gonorrhoeae [1] = test: Antimicrobial activity against Neisseria gonorrhoeae L strain harbouring type 2 topoisomerase GyrA S91F,D95N and ParC D86N,S88P mutant incubated for 20 hrs by agar dilution method; assay type: functional
Neisseria gonorrhoeae [2] = test: Antimicrobial activity against Neisseria gonorrhoeae M strain harbouring type 2 topoisomerase GyrA S91F,D95G mutant incubated for 20 hrs by agar dilution method; assay type: functional
Neisseria gonorrhoeae [3] = test: Antimicrobial activity against wild type Neisseria gonorrhoeae ATCC 49226 incubated for 20 to 24 hrs by CLSI protocol based broth microdilution method; assay type: functional; settings: time 20-24 hrs
Neisseria gonorrhoeae [4] = test: Antimicrobial activity against wild type Neisseria gonorrhoeae Y strain harbouring type 2 topoisomerase GyrA S91F, D95G and ParC S87R mutant incubated for 20 to 24 hrs by CLSI protocol based broth microdilution method; assay type: functional; settings: time 20-24 hrs
Neisseria gonorrhoeae [5] = test: Antimicrobial activity against wild type Neisseria gonorrhoeae V strain harbouring type 2 topoisomerase GyrA S91F, D95G and ParC S87R mutant incubated for 20 to 24 hrs by CLSI protocol based broth microdilution method; assay type: functional; settings: time 20-24 hrs
[6] = Inhibition of Neisseria gonorrhoeae DNA gyrase supercoiling activity incubated for 25 min by ethidium bromide/bromophenol blue staining based agarose gel electrophoresis analysis
Method in brief: (§1)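 The N. gonorrhoeae enzymes were assayed separately: supercoiling by DNA gyrase, and decatenation of kDNA by topoisomerase IV. Concentration–response data were collected over at least three independent experiments and summarized with standard deviation, and IC50 values were derived.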

Neisseria gonorrhoeae [7] = test: Antimicrobial activity against Neisseria gonorrhoeae G strain harbouring type 2 topoisomerase GyrA S91F and ParE G410V mutant incubated for 20 to 24 hrs by CLSI protocol based broth microdilution method; assay type: functional; settings: time 20-24 hrs
Neisseria gonorrhoeae [8] = test: Antimicrobial activity against Neisseria gonorrhoeae K strain harbouring type 2 topoisomerase GyrA S91F, D95N and ParC S87R, S88P mutant incubated for 20 to 24 hrs by CLSI protocol based broth microdilution method; assay type: functional; settings: time 20-24 hrs
Neisseria gonorrhoeae [9] = test: Antimicrobial activity against wild type Neisseria gonorrhoeae F strain incubated for 20 to 24 hrs by CLSI protocol based broth microdilution method; assay type: functional; settings: time 20-24 hrs
Neisseria gonorrhoeae [10] = test: Antimicrobial activity against wild type Neisseria gonorrhoeae P strain incubated for 20 to 24 hrs by CLSI protocol based broth microdilution method; assay type: functional; settings: time 20-24 hrs
Neisseria gonorrhoeae [11] = test: Antimicrobial activity against wild type Neisseria gonorrhoeae O strain incubated for 20 to 24 hrs by CLSI protocol based broth microdilution method; assay type: functional; settings: time 20-24 hrs
[12] = Inhibition of Neisseria gonorrhoeae DNA topoisomerase 4 decatenation activity using kDNA as substrate incubated for 10 to 20 min by ethidium bromide/bromophenol blue staining based agarose gel electrophoresis analysis; method in brief: as §1
Staphylococcus aureus [13] = test: Antibacterial activity against Staphylococcus aureus harbouring GyrA D83N mutant by CLSI method; assay type: functional
Staphylococcus aureus [14] = test: Antibacterial activity against cystic fibrosis isolate Staphylococcus aureus by CLSI method; assay type: functional
[15] = molecular target: Voltage-gated inwardly rectifying potassium channel KCNH2 (Homo sapiens, UniProt Q12809); test: Inhibition of hERG cardiac ion channel; assay type: toxicity
Method in brief: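 hERG channel inhibition was run by a contract lab. […] Determinations were made in duplicate or triplicate (n = 2 or 3).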

Staphylococcus aureus [16] = test: Selectivity ratio of IC50 for inhibition of Staphylococcus aureus DNA topoisomerase 4 decatenation activity to IC50 for inhibition of Staphylococcus aureus DNA gyrase supercoiling activity
Topoisomerase IV = Topoisomerase IV (Staphylococcus aureus, UniProt P0C1S7+P0C1U9); test: Inhibition of Staphylococcus aureus DNA topoisomerase 4 decatenation activity using kDNA as substrate incubated for 10 to 20 min by ethidium bromide/bromophenol blue staining based agarose gel electrophoresis analysis; assay type: protein-complex assay
[17] = Cytotoxicity activity against human K/VP.5 cells assessed as inhibition of cellular growth; assay type: toxicity, cell-based
Method in brief: (§2)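 Human K562 leukemia cells were tested alongside K/VP.5, an etoposide-resistant clonal subline derived from them that has reduced levels of human topoisomerase IIα. Cell growth inhibition was expressed as an IC50.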

DNA gyrase = DNA gyrase (Staphylococcus aureus, UniProt P0A0K8+P20831); test: Inhibition of Staphylococcus aureus DNA gyrase supercoiling activity incubated for 25 min by ethidium bromide/bromophenol blue staining based agarose gel electrophoresis analysis; assay type: protein-complex assay
Staphylococcus aureus [18] = test: Antibacterial activity against methicillin-resistant Staphylococcus aureus USA300 by CLSI method; assay type: functional
[19] = Metabolic stability in mouse liver microsomes assessed as half life; assay type: ADME, Microsome
Staphylococcus aureus [20] = test: Antibacterial activity against Staphylococcus aureus ATCC 29213 by CLSI method; assay type: functional
Staphylococcus aureus [21] = test: Antibacterial activity against Staphylococcus aureus 3527 by CLSI method; assay type: functional
[22] = Cytotoxicity activity against human K562 cells assessed as inhibition of cellular growth; assay type: toxicity, cell-based; method in brief: as §2
Neisseria gonorrhoeae [23] = test: Antimicrobial activity against wild type Neisseria gonorrhoeae ATCC 49226 incubated for 20 hrs by agar dilution method; assay type: functional
Neisseria gonorrhoeae [24] = test: Antimicrobial activity against Neisseria gonorrhoeae G strain harbouring type 2 topoisomerase GyrA S91F and ParE G410V mutant incubated for 20 hrs by agar dilution method; assay type: functional

Row | Structure (SMILES) | MIC (Neisseria gonorrhoeae [3]) [µg/mL] | MIC (Neisseria gonorrhoeae [4]) [µg/mL] | MIC (Neisseria gonorrhoeae [5]) [µg/mL] | MIC (Neisseria gonorrhoeae [7]) [µg/mL] | MIC (Neisseria gonorrhoeae [8]) [µg/mL] | MIC (Neisseria gonorrhoeae [9]) [µg/mL] | MIC (Neisseria gonorrhoeae [10]) [µg/mL] | MIC (Neisseria gonorrhoeae [11]) [µg/mL] | MIC (Staphylococcus aureus [13]) [µg/mL] | MIC (Staphylococcus aureus [14]) [µg/mL] | pIC50 [15] | Ratio IC50 (Staphylococcus aureus [16]) | pIC50 (Topoisomerase IV) | pIC50 [17] | pIC50 (DNA gyrase) | MIC (Staphylococcus aureus [18]) [µg/mL] | half-life [19] [min] | MIC (Staphylococcus aureus [20]) [µg/mL] | MIC (Staphylococcus aureus [21]) [µg/mL] | pIC50 [22] | other results
1 | O=C(O)c1cn(C2CC2)c2cc(N3CCNCC3)c(F)cc2c1=O [CIPROFLOXACIN] | – | – | – | – | – | – | – | – | – | – | – | – | – | – | – | – | – | – | – | – | MIC (Neisseria gonorrhoeae [1]): > 8 µg/mL; MIC (Neisseria gonorrhoeae [2]): 2 µg/mL (≈ 6.04 µM)
2 | COc1ccc2ncc(F)c(C[C@H](O)[C@H]3OC[C@H](NCc4cc5c(nn4)OCCS5)CO3)c2n1 | 8 (≈ 16.3 µM) | 0.5 (≈ 1.02 µM) | ≤ 0.03 | 32 (≈ 65.4 µM) | 16 (≈ 32.7 µM) | 1 (≈ 2.04 µM) | 16 (≈ 32.7 µM) | 16 (≈ 32.7 µM) | – | – | – | – | – | – | – | – | – | – | – | – | pIC50 [6]: 4.48; pIC50 [12]: 4.08
3 | O=c1ccc2ncc(F)c3c2n1CC3C[C@H]1OC[C@H](NCc2ccc3c(c2)OCCO3)CO1 (stereo partly drawn) | 0.25 (≈ 0.551 µM) | ≤ 0.03 | ≤ 0.03 | 4 (≈ 8.82 µM) | 1 (≈ 2.21 µM) | 0.12 (≈ 0.265 µM) | 2 (≈ 4.41 µM) | 2 (≈ 4.41 µM) | 2 (≈ 4.41 µM) | 0.25 (≈ 0.551 µM) | 4.00 | 11 | 6.27 | 4.41 | 7.33 | 0.125 (≈ 0.276 µM) | 13.9 | 0.125 (≈ 0.276 µM) | 0.25 (≈ 0.551 µM) | 4.46 | –
4 | O=c1ccc2ncc(F)c3c2n1CC3C[C@H]1OC[C@H](NCc2cc3c(cn2)OCCC3)CO1 (stereo partly drawn) | 2 (≈ 4.42 µM) | 0.25 (≈ 0.553 µM) | ≤ 0.03 | 8 (≈ 17.7 µM) | 1 (≈ 2.21 µM) | 0.12 (≈ 0.265 µM) | 2 (≈ 4.42 µM) | 2 (≈ 4.42 µM) | 8 (≈ 17.7 µM) | 0.5 (≈ 1.11 µM) | 3.90 | 0.76 | 5.80 | 3.73 | 5.68 | 1 (≈ 2.21 µM) | 18.3 | 0.25 (≈ 0.553 µM) | 1 (≈ 2.21 µM) | 3.57 | –
5 | COc1ccc2ncc(F)c(C[C@H](O)[C@H]3OC[C@H](NC(=O)c4ccc5c(n4)NC(=O)CS5)CO3)c2n1 | ≤ 0.015 | ≤ 0.015 | ≤ 0.015 | 0.12 (≈ 0.233 µM) | ≤ 0.015 | ≤ 0.015 | ≤ 0.015 | ≤ 0.015 | 0.25 (≈ 0.485 µM) | ≤ 0.06 | < 4.00 | 2.8 | 6.38 | < 4.00 | 6.82 | ≤ 0.06 | 5.42 | 0.06 (≈ 0.116 µM) | ≤ 0.06 | 5.12 | MIC (Neisseria gonorrhoeae [1]): 0.5 µg/mL (≈ 0.97 µM); MIC (Neisseria gonorrhoeae [23]): 0.12 µg/mL (≈ 0.233 µM); pIC50 [6]: 6.19; MIC (Neisseria gonorrhoeae [2]): 0.12 µg/mL (≈ 0.233 µM); MIC (Neisseria gonorrhoeae [24]): 0.25 µg/mL (≈ 0.485 µM); pIC50 [12]: 4.57
6 | O=c1ccc2ccc(F)c3c2n1CC3C[C@H]1OC[C@H](NCc2cc3c(nn2)OCCS3)CO1 (stereo partly drawn) | 16 (≈ 34 µM) | 2 (≈ 4.25 µM) | 4 (≈ 8.5 µM) | 32 (≈ 68 µM) | 32 (≈ 68 µM) | 2 (≈ 4.25 µM) | 16 (≈ 34 µM) | 16 (≈ 34 µM) | 8 (≈ 17 µM) | 0.5 (≈ 1.06 µM) | 3.70 | 4.4 | 5.13 | 3.99 | 5.77 | 1 (≈ 2.13 µM) | 21.9 | 0.5 (≈ 1.06 µM) | 1 (≈ 2.13 µM) | 4.41 | –

— ChEMBL document CHEMBL5131562, “1,3-Dioxane-Linked Novel Bacterial Topoisomerase Inhibitors: Expanding Structural Diversity and the Antibacterial Spectrum” (ACS Med Chem Lett, 2022)
